Assay results: ChEMBL document CHEMBL1629526, “4-[1-(Substituted aryl/alkyl carbonyl)-benzoimidazol-2-yl]-benzenesulfonic acids: synthesis, antimicrobial activity, QSAR studies, and antiviral evaluation” (Eur J Med Chem, 2010)
Converted amounts (≈) assume the structure as drawn.

Experiments:
Staphylococcus aureus = test: Antimicrobial activity against Staphylococcus aureus after 24 hrs by tube dilution method; type: functional
Bacillus subtilis = test: Antimicrobial activity against Bacillus subtilis after 24 hrs by tube dilution method; type: functional
How it was run: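 Serial dilutions in double-strength nutrient broth (I.P.) with ciprofloxacin as reference, tube dilution, incubated 37 °C for 24 h. MIC is the lowest concentration that inhibited growth.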

Escherichia coli = test: Antimicrobial activity against Escherichia coli after 24 hrs by tube dilution method; type: functional
Candida albicans = test: Antimicrobial activity against Candida albicans after 48 hrs by tube dilution method; type: functional
Aspergillus niger = test: Antimicrobial activity against Aspergillus niger after 7 days by tube dilution method; type: functional; conditions: 168 h
[1] = Cytotoxicity against cat CRFK cells assessed as cell viability by MTS assay; type: cell-based, Felis catus; conditions: crfk
How it was run: (§1)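 Uninfected cultures were run in parallel with the antiviral assays. Viability was read by colorimetric formazan MTS assay.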

Felid alphaherpesvirus 1 = test: Antiviral activity against Feline herpesvirus 1 infected in cat CRFK cells assessed as inhibition of virus induced cytopathicity after 2 to 4 days by MTS assay; type: functional, organism-based; conditions: Felid alphaherpesvirus 1, CRFK
Feline coronavirus = test: Antiviral activity against Feline coronavirus infected in cat CRFK cells assessed as inhibition of virus induced cytopathicity after 2 to 4 days by MTS assay; type: functional, organism-based; conditions: Alphacoronavirus 1, CRFK
[2] = Cytotoxicity against human HEL cells assessed as altered cell morphology; type: cell-based
How it was run: (§2)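 Uninfected cell cultures run alongside the antiviral assays, exposed to serial compound dilutions and incubated at 37 °C for 2–4 days. Toxicity was scored microscopically and reported as the minimum cytotoxic concentration (MCC), the lowest concentration causing a detectable change in normal cell morphology.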

Human alphaherpesvirus 1 [3] = test: Antiviral activity against Herpes simplex virus 1 KOS infected in HEL cells assessed as inhibition of virus induced cytopathicity after 2 to 4 days by MTS assay; type: functional, organism-based; conditions: Human alphaherpesvirus 1, KOS
Human alphaherpesvirus 2 = test: Antiviral activity against Herpes simplex virus 2 G infected in HEL cells assessed as inhibition of virus induced cytopathicity after 2 to 4 days by MTS assay; type: functional, organism-based; conditions: Human alphaherpesvirus 2, strain G
Vaccinia virus = test: Antiviral activity against Vaccinia virus infected in HEL cells assessed as inhibition of virus induced cytopathicity after 2 to 4 days by MTS assay; type: functional, organism-based; conditions: Orthopoxvirus vaccinia
[4] = system: Vesicular stomatitis virus; test: Antiviral activity against Vesicular stomatitis virus infected in HEL cells assessed as inhibition of virus induced cytopathicity after 2 to 4 days by MTS assay; type: functional, organism-based
Human alphaherpesvirus 1 [5] = test: Antiviral activity against thymidine kinase deficient acyclovir-resistant Herpes simplex virus 1 KOS infected in HEL cells assessed as inhibition of virus induced cytopathicity after 2 to 4 days by MTS assay; type: functional, organism-based; conditions: Human alphaherpesvirus 1, KOS
HeLa = test: Cytotoxicity against human HeLa cells assessed as cell viability by MTS assay; type: cell-based; conditions: hela; how it was run: as §1
[6] = Cytotoxicity against human HeLa cells assessed as altered cell morphology; type: cell-based; how it was run: as §2
[7] = system: Vesicular stomatitis virus; test: Antiviral activity against Vesicular stomatitis virus infected in human HeLa cells assessed as inhibition of virus induced cytopathicity by visual scoring of CPE; type: functional, organism-based
[8] = system: Vesicular stomatitis virus; test: Antiviral activity against Vesicular stomatitis virus infected in human HeLa cells assessed as inhibition of virus induced cytopathicity after 2 to 4 days by MTS assay; type: functional, organism-based
Coxsackievirus B4 [9] = test: Antiviral activity against coxsackievirus B4 infected in human HeLa cells assessed as inhibition of virus induced cytopathicity by visual scoring of CPE; type: functional, organism-based; conditions: Enterovirus B
Coxsackievirus B4 [10] = test: Antiviral activity against coxsackievirus B4 infected in human HeLa cells assessed as inhibition of virus induced cytopathicity after 2 to 4 days by MTS assay; type: functional, organism-based; conditions: Enterovirus B
[11] = system: Respiratory syncytial virus; test: Antiviral activity against Respiratory syncytial virus infected in human HeLa cells assessed as inhibition of virus induced cytopathicity by visual scoring of CPE; type: functional, organism-based
[12] = system: Respiratory syncytial virus; test: Antiviral activity against Respiratory syncytial virus infected in human HeLa cells assessed as inhibition of virus induced cytopathicity after 2 to 4 days by MTS assay; type: functional, organism-based
MDCK = test: Cytotoxicity against MDCK cells assessed as cell viability by MTS assay; type: cell-based, Canis lupus familiaris; conditions: dog, mdck; how it was run: as §1
[13] = Cytotoxicity against MDCK cells assessed as altered cell morphology; type: cell-based, Canis lupus familiaris; conditions: dog; how it was run: as §2
Influenza A virus [14] = test: Antiviral activity against Influenza A H3N2 virus subtype infected in MDCK cells assessed as inhibition of virus induced cytopathicity by visual scoring of CPE; type: functional, organism-based
Influenza A virus [15] = test: Antiviral activity against Influenza A H3N2 virus subtype infected in MDCK cells assessed as inhibition of virus induced cytopathicity after 2 to 4 days by MTS assay; type: functional, organism-based
Influenza B virus [16] = test: Antiviral activity against Influenza B virus infected in MDCK cells assessed as inhibition of virus induced cytopathicity by visual scoring of CPE; type: functional, organism-based
Influenza B virus [17] = test: Antiviral activity against Influenza B virus infected in MDCK cells assessed as inhibition of virus induced cytopathicity after 2 to 4 days by MTS assay; type: functional, organism-based
[18] = Cytotoxicity against african green monkey Vero cells assessed as altered cell morphology; type: cell-based; conditions: chlorocebus sabaeus; how it was run: as §2
Human respirovirus 3 = test: Antiviral activity against parainfluenza-3 virus infected in african green monkey Vero cells assessed as inhibition of virus induced cytopathicity after 2 to 4 days by MTS assay; type: functional, organism-based; conditions: Human respirovirus 3, Vero
[19] = system: Mammalian orthoreovirus 1; test: Antiviral activity against Reovirus 1 virus infected in african green monkey Vero cells assessed as inhibition of virus induced cytopathicity after 2 to 4 days by MTS assay; type: functional, organism-based; conditions: Mammalian orthoreovirus 1, Vero
Sindbis virus = test: Antiviral activity against Sindbis virus infected in african green monkey Vero cells assessed as inhibition of virus induced cytopathicity after 2 to 4 days by MTS assay; type: functional, organism-based
Coxsackievirus B4 [20] = test: Antiviral activity against Coxsackie virus B4 infected in african green monkey Vero cells assessed as inhibition of virus induced cytopathicity after 2 to 4 days by MTS assay; type: functional, organism-based; conditions: Enterovirus B
Punta Toro virus = test: Antiviral activity against Punta Toro virus infected in african green monkey Vero cells assessed as inhibition of virus induced cytopathicity after 2 to 4 days by MTS assay; type: functional, organism-based

SMILES | MBC (Staphylococcus aureus) [µg/mL] | MBC (Bacillus subtilis) [µg/mL] | MBC (Escherichia coli) [µg/mL] | MFC (Candida albicans) [µg/mL] | MFC (Aspergillus niger) [µg/mL] | CC50 [1] [µg/mL] | EC50 (Felid alphaherpesvirus 1) [µg/mL] | EC50 (Feline coronavirus) [µg/mL] | MCC [2] [µg/mL] | EC50 (Human alphaherpesvirus 1 [3]) [µg/mL] | EC50 (Human alphaherpesvirus 2) [µg/mL] | EC50 (Vaccinia virus) [µg/mL] | EC50 [4] [µg/mL] | EC50 (Human alphaherpesvirus 1 [5]) [µg/mL] | CC50 (HeLa) [µg/mL] | MCC [6] [µg/mL] | EC50 [7] [µg/mL] | EC50 [8] [µg/mL] | EC50 (Coxsackievirus B4 [9]) [µg/mL] | EC50 (Coxsackievirus B4 [10]) [µg/mL] | also measured
CCCCCCCCCCCCCCCC(=O)n1c(-c2ccc(S(=O)(=O)O)cc2)nc2ccccc21 | 6.25 (≈ 12.2 µM) | 12.5 (≈ 24.4 µM) | 12.5 (≈ 24.4 µM) | > 50 | > 50 | > 100 | > 100 | > 100 | > 100 | > 100 | > 100 | > 100 | > 100 | > 100 | > 100 | > 100 | > 100 | > 100 | > 100 | > 100 | EC50 [11]: > 100 µg/mL; EC50 [12]: > 100 µg/mL; CC50 (MDCK): > 100 µg/mL; MCC [13]: > 100 µg/mL; EC50 (Influenza A virus [14]): > 100 µg/mL; EC50 (Influenza A virus [15]): > 100 µg/mL; EC50 (Influenza B virus [16]): > 100 µg/mL; EC50 (Influenza B virus [17]): > 100 µg/mL; MCC [18]: > 100 µg/mL; EC50 (Human respirovirus 3): > 100 µg/mL; EC50 [19]: > 100 µg/mL; EC50 (Sindbis virus): > 100 µg/mL; EC50 (Coxsackievirus B4 [20]): > 100 µg/mL; EC50 (Punta Toro virus): > 100 µg/mL
C=C(C)C(=O)n1c(-c2ccc(S(=O)(=O)O)cc2)nc2ccccc21 | 6.25 (≈ 18.3 µM) | 12.5 (≈ 36.5 µM) | 12.5 (≈ 36.5 µM) | > 50 | > 50 | > 100 | > 100 | > 100 | > 100 | > 100 | > 100 | > 100 | > 100 | > 100 | > 100 | > 100 | > 100 | > 100 | > 100 | > 100 | EC50 [11]: > 100 µg/mL; EC50 [12]: > 100 µg/mL; CC50 (MDCK): > 100 µg/mL; MCC [13]: > 100 µg/mL; EC50 (Influenza A virus [14]): > 100 µg/mL; EC50 (Influenza A virus [15]): > 100 µg/mL; EC50 (Influenza B virus [16]): > 100 µg/mL; EC50 (Influenza B virus [17]): > 100 µg/mL; MCC [18]: > 100 µg/mL; EC50 (Human respirovirus 3): > 100 µg/mL; EC50 [19]: > 100 µg/mL; EC50 (Sindbis virus): > 100 µg/mL; EC50 (Coxsackievirus B4 [20]): > 100 µg/mL; EC50 (Punta Toro virus): > 100 µg/mL
O=C(c1cccnc1)n1c(-c2ccc(S(=O)(=O)O)cc2)nc2ccccc21 | 12.5 (≈ 32.9 µM) | > 50 | 1.56 (≈ 4.11 µM) | > 50 | > 50 | > 100 | > 100 | > 100 | > 100 | > 100 | > 100 | > 100 | > 100 | > 100 | > 100 | > 100 | > 100 | > 100 | > 100 | > 100 | EC50 [11]: > 100 µg/mL; EC50 [12]: > 100 µg/mL; CC50 (MDCK): > 100 µg/mL; MCC [13]: > 100 µg/mL; EC50 (Influenza A virus [14]): > 100 µg/mL; EC50 (Influenza A virus [15]): > 100 µg/mL; EC50 (Influenza B virus [16]): > 100 µg/mL; EC50 (Influenza B virus [17]): > 100 µg/mL; MCC [18]: > 100 µg/mL; EC50 (Human respirovirus 3): > 100 µg/mL; EC50 [19]: > 100 µg/mL; EC50 (Sindbis virus): > 100 µg/mL; EC50 (Coxsackievirus B4 [20]): > 100 µg/mL; EC50 (Punta Toro virus): > 100 µg/mL
CCCCC(=O)n1c(-c2ccc(S(=O)(=O)O)cc2)nc2ccccc21 | 6.25 (≈ 17.4 µM) | 6.25 (≈ 17.4 µM) | 6.25 (≈ 17.4 µM) | 12.5 (≈ 34.9 µM) | > 50 | > 100 | > 100 | > 100 | > 100 | > 100 | > 100 | > 100 | > 100 | > 100 | > 100 | > 100 | > 100 | > 100 | > 100 | > 100 | EC50 [11]: > 100 µg/mL; EC50 [12]: > 100 µg/mL; CC50 (MDCK): > 100 µg/mL; MCC [13]: > 100 µg/mL; EC50 (Influenza A virus [14]): > 100 µg/mL; EC50 (Influenza A virus [15]): > 100 µg/mL; EC50 (Influenza B virus [16]): > 100 µg/mL; EC50 (Influenza B virus [17]): > 100 µg/mL; MCC [18]: > 100 µg/mL; EC50 (Human respirovirus 3): > 100 µg/mL; EC50 [19]: > 100 µg/mL; EC50 (Sindbis virus): > 100 µg/mL; EC50 (Coxsackievirus B4 [20]): > 100 µg/mL; EC50 (Punta Toro virus): > 100 µg/mL
